Results taken from ChEMBL document CHEMBL3244351, “Aroyl- and arylisoquinolineacetic acids as antiinflammatory agents” (1978).
Calls of active or inactive are those of the source. The calls are words filed in the database; no cut-off is given here.

Tests used:
[1] = tested on: Rattus norvegicus; assay: Antiinflammatory activity in carrageenan-induced rat assessed as efficacy ratio for reduction in pleural effusion at 316 mg/kg, po after 5 hrs by Evans blue assay relative to control; format: functional
Outline: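 Rats given 316 mg/kg orally (two rats), then intrapleural injection of 5 mL 0.075% Evans blue/0.5% carrageenan type 7. Pleural effusion volume measured at 5 h. Efficacy ratio is control effusion volume divided by treated effusion volume, judged by sequential analysis; a ratio ≥1.30 counts as active.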

[2] = tested on: Rattus norvegicus; assay: Antiinflammatory activity in Evans blue carrageenan-induced pleural effusion rat model assessed as decrease in volume of pleural fluid at 100 mg/kg relative to control
[3] = tested on: Rattus norvegicus; assay: Antiinflammatory activity in adjuvant-induced arthritic rat chronic inflammation model assessed as […] at 31.6 mg/kg; format: functional, organism-based; set-up: dose 31.6 mg/kg

SMILES	T/C [1]	Activity [2]	Activity [3]
O=C(O)c1cc2ccccc2c(C(=O)c2ccccc2)n1	1.28		
O=C(O)c1cc2ccccc2c(-c2ccccc2)n1	1.26	inactive	
Br.O=C(c1ccccc1)c1ccccn1	1.23	inactive	
Br.Cc1cc2ccccc2c(C(=O)c2ccccc2)n1	0.93	inactive	
CCOC(=O)c1nc(-c2ccccc2)c2ccccc2c1OC(C)=O	1.06	inactive	
O=C(O)c1ccc2ccccc2c1 [BETA-NAPHTOIC ACID]	1.13	inactive	
Br.CCOC(=O)c1cc2ccccc2cn1	1.97	1%	
NC(=O)Cc1cc2ccccc2c(-c2ccc(Cl)cc2)n1		22%	inactive
NC(=O)Cc1cnc(-c2ccccc2)c2ccccc12		9%	
Br.CCOC(=O)Cc1cc2ccccc2cn1	1.2		
Br.O=C(c1ccccc1)c1nccc2ccccc12	0.83	inactive	
NC(=O)Cc1cc2ccccc2c(C(=O)c2ccccc2)n1	0.9	inactive	
CCCCC1C(=O)N(c2ccccc2)N(c2ccccc2)C1=O			Active
NC(=O)Cc1cc2ccccc2c(-c2ccccc2)n1	1.33	14%	
